Shown is part of a subset that was picked to be rich in hits.
zfTRPN1 agonist – zebrafish TRPN1 (NompC) channel agonism; HEK293 zebrafish TRPN1-YFP, Fluo-8 calcium fluorescence; 100% = response to 87 µM carbachol; activation, % at 3 µM; actives 0.18% (n = 220,000);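 active = activation above its plate's cutoff, the mean activation of test wells on that plate plus 3 SD, cut at about 19% in these data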;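 also: 0% = DMSO alone and 100% = 87 µM carbachol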
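Assay system: Zebrafish TRPN1-YFP in HEK293 cells | Incubation: Dye loading 1 h at 37 °C, then 30 min room temperature | Measured by: Kinetic Fluo-8 fluorescence, ex 470-495, em 515-575 nm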
TRPML3 ag – human mucolipin-3 channel agonism. HEK293 TRPML3-YFP, Fluo-8 calcium fluorescence; 100% = the carbachol control signal. actives 0.29% (n = 220,000). Q8TDD5. activation, % at 3 µM;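 active = activation above its plate's cutoff, the mean activation of the plate's test wells plus 3 SD, cut at about 12% in these data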;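 also: 0% = DMSO only wells and 100% = carbachol wells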
Target sequence (Q8TDD5 whole entry, looked up): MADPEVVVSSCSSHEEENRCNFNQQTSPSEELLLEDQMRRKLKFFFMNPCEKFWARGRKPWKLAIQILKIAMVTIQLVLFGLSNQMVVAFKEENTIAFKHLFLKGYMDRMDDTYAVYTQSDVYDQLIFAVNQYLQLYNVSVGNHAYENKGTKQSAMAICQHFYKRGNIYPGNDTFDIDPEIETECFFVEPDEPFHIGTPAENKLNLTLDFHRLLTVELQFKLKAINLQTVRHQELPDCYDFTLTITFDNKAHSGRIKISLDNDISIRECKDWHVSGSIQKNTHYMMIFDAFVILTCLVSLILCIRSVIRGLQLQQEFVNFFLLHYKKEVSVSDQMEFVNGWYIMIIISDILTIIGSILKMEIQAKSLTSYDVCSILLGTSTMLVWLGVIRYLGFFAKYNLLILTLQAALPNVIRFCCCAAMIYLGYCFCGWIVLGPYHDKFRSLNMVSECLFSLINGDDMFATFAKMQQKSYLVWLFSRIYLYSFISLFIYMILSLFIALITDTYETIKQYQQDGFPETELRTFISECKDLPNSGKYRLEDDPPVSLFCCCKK
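Material: HEK293 cells stably carrying human TRPML3-YFP; compound dosing: single dose, 3 µM final nominal compound, 0.3% DMSO final; incubation: 1-h 37 °C dye load, 5-s basal, 120-s post-compound reads; technique: Fluo-8 intracellular calcium fluorescence, excitation 470-495 nm, emission 515-575 nm; read-out basis: percent activation from peak-to-basal fluorescence ratio, scaled between DMSO and carbachol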
ABCB1 inh – blocks JC-1 efflux by human ABCB1 transporter | CCRF-Adr cells, flow cytometry | inhibition, % at 6.6 µM | actives 0.067% (n = 190,000); in the data active = inhibition above about 40%;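 also: 0% = vehicle and 100% = reference inhibitor; higher value means more JC-1 retained so stronger ABCB1 efflux block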
ABCG2 block – inhibitors of human ABCG2 transporter, ABCB1 counter-screen; IgMXP3 cells, JC-1 efflux, flow cytometry; inhibition, % at 6.6 µM; actives 0.1% (n = 190,000); AID 1325;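 active = inhibition above 80%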;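 also: 0% = DMSO and 100% = nicardipine control wells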
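Times: 10 min at 25 °C | Test system: Two drug-resistant human cell lines, ABCG2 and ABCB1 | Quantity: 3 million cells/mL final, two lines in 1:1 ratio | Signal: Flow cytometry, 530 nm JC-1 signal | Dosing: Compound at 6.6 µM | Controls: Nicardipine and DMSO wells | Reagent: JC-1 as fluorescent efflux pump substrate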
ROMK mod – human ROMK K+ channel modulation, primary screen. AID 1918. actives 2% (n = 130,000). P48048. B-score at 10 µM. Tet-inducible ROMK, thallium flux fluorescence; actives lie on both sides;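 active = signal ratio slope over the read window, or its plate-corrected B-score, at least 3 SD from the plate mean, either direction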;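 also: B-score of the F/F0 ratio slope over 7 to 12 s after thallium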
Calb biofilm kill – mixtures killing C. albicans biofilm; C. albicans biofilm persisters + clotrimazole, fluorescence viability; primary screen in compound mixtures of four per well; inhibition, % at 7.6 µM; AID 1242; actives 0.02% (n = 120,000);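 active = inhibition above 30.3% in the primary screen of four-compound pools, then above 30% when the compound was retested; inconclusive = passed the primary limit but could not be retested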;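 also: compounds exposed to preformed 24 h biofilms for 48 h; 0% = untreated biofilm control and 100% = clotrimazole plus chlorhexidine kill blank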
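Test system: C. albicans biofilms. Buffer or medium: RPMI/MOPS medium, pH 7.0. Timing: 48 h compound exposure at 37 °C. Technique: Alamar Blue fluorescence. Evaluation: percent inhibition of biofilm viability.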
ROMK hit retest – human ROMK channel modulation, retest confirmation. actives 54% (n = 3,000). shares compounds with ROMK mod. normalized thallium flux (F/F0 slope) at 10 µM. ROMK thallium flux, fluorescence ratio; stronger effect = lower value. AID 1917;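 active = Flux at 10 µM at least 3 SD below or above vehicle control mean in one or both replicates; inconclusive = no clear call, values can overlap the other calls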
The depositor's hits bear a star; ? = inconclusive; . = no result shown.

SMILES	zfTRPN1 agonist	TRPML3 ag	ABCB1 inh	ABCG2 block	ROMK mod	Calb biofilm kill	ROMK hit retest
CC(=O)O/N=C1\C(=O)N(Cc2ccc(C)cc2)c2ccccc21	-1	-1	1	2	-5.2*	13	0.063*
C=CCn1c(COc2cccc(C)c2C)nnc1SCC(=O)N1CCN(c2ccccc2)CC1	4	1	1	7	.	2	0.054*
CNc1ncnc2sc(-c3ccccc3)cc12	0	0	0	4	-1	-11	.
O=C(Nc1ccccc1-c1ccccc1)NC1CC2CCCC(C1)N2Cc1ccc(F)cc1 (centres undefined)	-1	0	1	0	-3	7	.
CC(c1ccco1)N(C(=O)CSc1ccc(Br)cc1)c1ccccn1 (centres undefined)	2	1	1	2	-4.1*	.	0.058*
CC(=O)N1CC=C2C(C#N)=C(N)C(C#N)(C#N)C(C)C2C1 (centres undefined)	2	1	0	-1	-0.44	.	.
CCOc1ccc(N2C(=O)CC(N3CCN(C4CCc5ccccc5C4)CC3)C2=O)cc1 (centres undefined)	1	1	3	7	-2.1*	.	0.064*
CN(Cc1nc(-c2cnccn2)no1)Cc1n[nH]c2c1CCCC2	1	0	-3	-1	1.3	11	.
CC(=O)OCC1(C)CN(c2ccccc2)N(C(=O)c2ccc(F)cc2)C1=O (centres undefined)	0	1	1	1	0.64	-5	.
CCOC(=O)C1(Cc2ccccc2)CCN(Cc2cn[nH]c2-c2ccccc2)CC1	1	1	0	-1	-2.5*	23	0.056*
O=C1NC(Cc2c[nH]c3ccccc23)C(=O)N1CCOc1ccc(F)cc1 (centres undefined)	2	0	0	1	.	.	.
N=c1c2c(-c3ccccc3)c(-c3ccccc3)oc2ncn1CCN1CCOCC1	0	2	1	1	-1.5	.	.
O=c1c2cc(N3CCOCC3)ccc2[nH]c(=S)n1CCCN1CCCCCC1	2	1	1	5	-0.85	.	.
C=C1C(=O)C=C2CN(C(=O)c3ccccc3)[C@@](Cc3ccc(F)cc3)(C(=O)OC)[C@@H]12	37*	5	-1	0	-4.4*	-1	0.05*
CC[C@H](C)[C@H](NC(=O)c1ccccc1)C(=O)Nc1ccc(S(=O)(=O)Nc2cc(C)nc(C)n2)cc1	-1	1	.	.	.	18	.
O=C(CN1C(=O)CC(c2ccccc2)S(=O)(=O)c2ccccc21)N1CCCC1 (centres undefined)	1	1	0	1	-0.038	12	.
CCOC(=O)Cc1cc(=O)n2[nH]c(C(C)(C)C)cc2n1	0	0	.	.	.	21	.
CC(=O)OCC(OC(C)=O)C(OC(C)=O)C(OC(C)=O)C(=O)Nc1ccccc1 (centres undefined)	0	1	0	-1	-1	10	.
COc1ccc(/C=C/C(=O)Nc2cccc(N3CCOCC3)c2)cc1OC	3	0	.	1	1.6	21	.
O=C1N=C(N2CCOCC2)S/C1=C\c1ccc(-c2ccccc2Cl)o1	0	1	-1	-7	.	19	0.052*
O=S(=O)(CC(CN1CCCCC1)N1CCCCC1)c1ccc2ccccc2c1 (centres undefined)	1	1	1	2	-5.8*	-3	0.059*
CN(C)Cc1nnnn1-c1cccc(-n2nnnc2CN(C)C)c1	2	1	.	.	.	15	.
CC1=CC(C)(C)N(C(=O)CNC2CCCCC2)c2cc(C)ccc21	-2	-1	1	1	-7.1*	6	0.051*
O=C(NCc1ccco1)C1CC(c2ccccc2O)=NO1 (centres undefined)	-2	-1	0	0	3.6*	2	0.078
CCCCCCCCCn1c2c(c(=N)c3c1CCC3)CCCC2	0	1	0	0	-3.4*	8	0.038*
CCOCCCNCC(=O)NCC1CCCCC1	2	1	0	2	1.1	2	.
COc1ccc(-c2nc(C=O)cs2)cc1	1	0	.	.	.	26	.
OC(CN1CCN(c2ccccc2)CC1)Cn1c2ccccc2c2ccccc21 (centres undefined)	-1	1	2	13	0.084	.	.
CC(C)(CCl)C(=O)Nc1ccnc(-c2ccncc2)n1	0	1	0	0	2	9	.
